Assay results reported in ChEMBL document CHEMBL3232989, “First identification of boronic species as novel potential inhibitors of the Staphylococcus aureus NorA efflux pump” (J Med Chem, 2014).
Values after ≈ are worked out from the molar mass of the structure shown.

Experiments:
Staphylococcus aureus [1] = experiment: Toxicity in Staphylococcus aureus ATCC 25923 after 24 hrs by microdilution method; assay type: organism-based
In short: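 Mueller–Hinton broth microdilution; inoculum from frozen culture grown 18 h at 37 °C, 10^6 CFU/mL per well. Compounds (10 mg/mL DMSO stock) in 2-fold serial dilutions, highest 128 mg/L, first screened at 100 μg/mL. MIC = complete growth inhibition after 24 h at 37 °C, read at 620 nm and visually; duplicate; ampicillin control.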

Staphylococcus aureus [2] = experiment: Toxicity in fluoroquinolone-resistant Staphylococcus aureus 1199B expressing NorA after 24 hrs by microdilution method; assay type: organism-based; settings: in vitro
In short: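 Broth microdilution in Mueller–Hinton broth, 10^6 CFU/mL per well from an 18 h 37 °C culture. Compounds come from 10 mg/mL DMSO stocks as 2-fold serial dilutions, top 128 mg/L. Plates run 24 h at 37 °C and are read at 620 nm and visually. MIC is the lowest concentration with complete growth inhibition. Duplicates; 2-fold variance accepted.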

[3] = biological target: T1, Quinolone resistance protein NorA (Staphylococcus aureus) (UniProt P0A0J7); experiment: Inhibition of NorA in fluoroquinolone-resistant Staphylococcus aureus 1199B assessed as potentiation of 4 ug/ml of ciprofloxacin MIC at 100 ug/ml after 24 hrs by microdilution method
T1 sequence (whole entry): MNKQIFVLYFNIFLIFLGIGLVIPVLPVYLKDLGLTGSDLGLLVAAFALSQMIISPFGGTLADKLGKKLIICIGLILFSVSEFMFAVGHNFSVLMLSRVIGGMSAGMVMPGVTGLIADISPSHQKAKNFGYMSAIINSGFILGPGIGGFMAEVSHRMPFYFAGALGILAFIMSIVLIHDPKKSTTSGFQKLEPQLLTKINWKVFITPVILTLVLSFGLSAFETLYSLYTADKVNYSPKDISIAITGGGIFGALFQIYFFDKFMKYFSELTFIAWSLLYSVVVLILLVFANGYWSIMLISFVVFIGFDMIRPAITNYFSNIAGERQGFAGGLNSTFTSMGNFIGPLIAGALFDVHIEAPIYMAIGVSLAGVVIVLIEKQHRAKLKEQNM
In short: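 Combination with ciprofloxacin 4 μg/mL (MIC/4) against SA-1199B in MH broth microdilution, 10^6 CFU/mL, 24 h at 37 °C, read at 620 nm and visually. Compounds are first screened at 100 μg/mL; actives are 2-fold serially diluted. MMC4 is the lowest inhibitor concentration giving antibacterial activity with subinhibitory ciprofloxacin. Duplicates.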

Staphylococcus aureus [4] = experiment: Toxicity in Staphylococcus aureus ATCC 25923 at 100 ug/ml after 24 hrs by microdilution method; assay type: organism-based
In short: (§1)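 Single-point screen at 100 μg/mL of compound alone in MH broth microdilution, 10^6 CFU/mL, 24 h at 37 °C. Growth is read at 620 nm and visually, giving percent growth inhibition. Compounds inhibiting more than 90% then go to MIC determination. Duplicates.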

Staphylococcus aureus [5] = experiment: Toxicity in fluoroquinolone-resistant Staphylococcus aureus 1199B expressing NorA at 100 ug/ml after 24 hrs by microdilution method; assay type: organism-based; in short: as §1

SMILES	MIC (Staphylococcus aureus [1])	MIC (Staphylococcus aureus [2])	Activity [3] [µg/mL]	growth inhibition (GI) (Staphylococcus aureus [4]) [%]	growth inhibition (GI) (Staphylococcus aureus [5]) [%]
Oc1ccc2ccccc2c1 [BETANAPHTHOL]	>= 64 ug ml-1	> 128 µg/mL	64		
Oc1cnc2ccccc2c1	>= 64 ug ml-1	> 128 µg/mL	> 128		
O=C(O)c1ccc(Cl)nc1 [6-CHLORONICOTINIC ACID]	>= 64 ug ml-1	> 128 µg/mL	> 128		
OB(O)c1cncc(Oc2cccnc2)c1	>= 64 ug ml-1	> 128 µg/mL	16		
O=Cc1ccccc1Cl	>= 64 ug ml-1	> 128 µg/mL	> 128		
O=C(O)c1ccccc1Br	>= 64 ug ml-1	> 128 µg/mL	> 128		
Oc1cccnc1	>= 64 ug ml-1	> 128 µg/mL	> 128		
O=Cc1cnc2ccccc2c1	>= 64 ug ml-1	> 128 µg/mL	> 128		
Oc1ccc(Br)nc1	>= 64 ug ml-1	> 128 µg/mL	> 128		
O=C(O)c1ccccc1 [BENZOIC ACID]	>= 64 ug ml-1	> 128 µg/mL	> 128		
O=C(O)c1cnc2ccccc2c1	>= 64 ug ml-1	> 128 µg/mL	32		
O=Cc1ccccc1 [BENZALDEHYDE]	>= 64 ug ml-1	> 128 µg/mL	> 128		
Cc1cc(O)cnc1Cl	>= 64 ug ml-1	> 128 µg/mL	> 128		
Oc1ccc(Cl)nc1	>= 64 ug ml-1	> 128 µg/mL	> 128		
Cc1cccc(O)c1Cl	>= 64 ug ml-1	> 128 µg/mL	64		
Cc1cccc(C(=O)O)c1Cl	>= 64 ug ml-1	> 128 µg/mL	> 128		
COc1ccc(B(O)O)cc1		> 128 µg/mL	64		
Oc1ccccc1 [PHENOL]	>= 64 ug ml-1	> 128 µg/mL	> 128		
O=Cc1ccc(OCc2ccccc2)nc1	>= 64 ug ml-1	> 128 µg/mL	32		
O=Cc1ccc2ccccc2c1 [2-NAPHTHALDEHYDE]	>= 64 ug ml-1	> 128 µg/mL	64		
O=C(O)c1ccc(Br)nc1	>= 64 ug ml-1	> 128 µg/mL	> 128		
O=C(O)c1ccccc1Cl	>= 64 ug ml-1	128 µg/mL (≈ 818 µM)	64		
O=Cc1ccccc1Br	>= 64 ug ml-1	> 128 µg/mL	> 128		
O=Cc1cccnc1 [NICOTINALDEHYDE]	>= 64 ug ml-1	> 128 µg/mL	> 128		
Cc1cc(B(OC(C)(C)C(C)(C)O)OC(C)(C)C(C)(C)O)cnc1N1CCOCC1	>= 64 ug ml-1		32	< 90	< 90
OB(O)c1ccccc1 [PHENYLBORONIC ACID]	>= 64 ug ml-1		32	< 90	< 90
CC(C)(O)C(C)(C)OB(OC(C)(C)C(C)(C)O)c1ccc(OCc2ccccc2)nc1	>= 64 ug ml-1		64	< 90	< 90

SMILES	MIC (Staphylococcus aureus [1])	MIC (Staphylococcus aureus [2])	Activity [3] [µg/mL]	growth inhibition (GI) (Staphylococcus aureus [4]) [%]	growth inhibition (GI) (Staphylococcus aureus [5]) [%]
CC(C)(O)C(C)(C)OB(OC(C)(C)C(C)(C)O)c1cncc(Br)c1	>= 64 ug ml-1		> 128	< 90	< 90
CC(C)(O)C(C)(C)OB(OC(C)(C)C(C)(C)O)c1ccnc(Cl)c1C#N	>= 64 ug ml-1		> 128	< 90	< 90
Cc1cc(B(O)O)cnc1N1CCOCC1	>= 64 ug ml-1		64	< 90	< 90
CC(C)[Si](Oc1ncc(B2OC(C)(C)C(C)(C)O2)o1)(C(C)C)C(C)C	>= 64 ug ml-1		> 128	< 90	< 90
OB(O)c1ccnc(F)c1	>= 64 ug ml-1		> 128	< 90	< 90
CCOc1ccc(B(OC(C)(C)C(C)(C)O)OC(C)(C)C(C)(C)O)cn1	>= 64 ug ml-1		128	< 90	< 90
CC(C)(O)C(C)(C)OB(OC(C)(C)C(C)(C)O)c1cncc(Cl)c1	>= 64 ug ml-1	128 µg/mL (≈ 358 µM)	> 128		
CC1(C)OB(c2cncs2)OC1(C)C	>= 64 ug ml-1		> 128	< 90	< 90
OB(O)c1ccc2[nH]ncc2c1	>= 64 ug ml-1		32	< 90	< 90
Cc1cc(C(=O)O)cnc1Cl	>= 64 ug ml-1	> 128 µg/mL	> 128		
CC(C)(C)OC(=O)n1cccc1B(O)O	>= 64 ug ml-1		> 128	< 90	< 90
CC(C)(O)C(C)(C)OB(OC(C)(C)C(C)(C)O)c1ccc(NCc2ccccc2)nc1	>= 64 ug ml-1		128	< 90	< 90
OCc1ccc(OCc2ccccc2)nc1		>= 128 ug ml-1	> 34		
OB(O)c1ccccc1F	>= 64 ug ml-1		16	< 90	< 90
CC(C)(O)C(C)(C)OB(OC(C)(C)C(C)(C)O)c1ccnc(Cl)c1Cl	>= 64 ug ml-1		32	< 90	< 90
COc1nccc(B(O)O)c1Cl	>= 64 ug ml-1		32	< 90	< 90
Cn1c(B2OC(C)(C)C(C)(C)O2)cnc1Cl	>= 64 ug ml-1		128	< 90	< 90
CC(C)(O)C(C)(C)OB(OC(C)(C)C(C)(C)O)c1ccnc(F)c1Cl	>= 64 ug ml-1		16	< 90	< 90
CC(C)(O)C(C)(C)OB(OC(C)(C)C(C)(C)O)c1ccncc1C#N	>= 64 ug ml-1		> 128	< 90	< 90
Cc1c[nH]nc1B(O)O	>= 64 ug ml-1		64	< 90	< 90
OB(O)c1cccnc1OCc1ccccc1	>= 64 ug ml-1		32	< 90	< 90
CC1(C)OB(c2cnn(C(=O)c3ccccc3)c2)OC1(C)C	>= 64 ug ml-1		128	< 90	< 90
COc1ncccc1B(O)O	>= 64 ug ml-1		16	< 90	< 90
Cc1cccc(C)c1B(O)O	>= 64 ug ml-1		> 128	< 90	< 90
COc1nccc(B(OC(C)(C)C(C)(C)O)OC(C)(C)C(C)(C)O)c1Cl	>= 64 ug ml-1		32	< 90	< 90
OB(O)c1ccnc(Cl)c1	>= 64 ug ml-1		> 128	< 90	< 90
OB(O)c1cccnc1Cl	>= 64 ug ml-1		> 128	< 90	< 90
